# According to ChEMBL document CHEMBL4732095, “Novel naphthylamide derivatives as dual-target antifungal inhibitors: Design, synthesis and biological evaluation” (Eur J Med Chem, 2021):
# pIC50: −log10 of the molar value. The source made the active and inactive calls. The calls are words filed in the database; no cut-off is given here.
# Key:
# [1] = test system: Candida tropicalis; assay: Antifungal activity against Candida tropicalis ATCC 1369 assessed as inhibition of microbial growth by NCCLS protocol based method; format: functional
# Outline: (§1)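 Broth MIC50 determined following NCCLS guidelines in Sabouraud medium, with fungal suspension in 24-well format. Compound tested at 0.0625, 0.125, 0.5, 1, 2, 4, 8 and 16 μg/mL. Plates cultured statically at 35 °C. MIC50 is the lowest concentration giving 50% growth inhibition. Naftifine and fluconazole served as positive controls.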
# [2] = test system: Candida albicans; assay: Antifungal activity against Candida albicans ATCC 10231 assessed as inhibition of microbial growth by NCCLS protocol based method; format: functional; outline: as §1
# [3] = test system: Aspergillus fumigatus; assay: Antifungal activity against Aspergillus fumigatus KM8001 assessed as inhibition of microbial growth by NCCLS protocol based method; format: functional; outline: as §1
# [4] = test system: Nakaseomyces glabratus; assay: Antifungal activity against Candida glabrata ATCC 0001 assessed as inhibition of microbial growth by NCCLS protocol based method; format: functional; outline: as §1
# [5] = test system: Pichia kudriavzevii; assay: Antifungal activity against Candida krusei ATCC 6258 assessed as inhibition of microbial growth by NCCLS protocol based method; format: functional; outline: as §1
# [6] = biological target: T1, Lanosterol 14-alpha demethylase (Candida albicans (strain SC5314 / ATCC MYA-2876) (Yeast), UniProt P10613); assay: Inhibition of CYP51 in Candida albicans ATCC SC5314 assessed as unknown sterol level at 0.5 ug/ml incubated for 48 hrs by LC/MS analysis; set-up: scale not given: the % may be the effect or the level left; details: candida albicans sc5314, 48 h, at 0.5 µg/mL
# T1 sequence (P10613 whole entry): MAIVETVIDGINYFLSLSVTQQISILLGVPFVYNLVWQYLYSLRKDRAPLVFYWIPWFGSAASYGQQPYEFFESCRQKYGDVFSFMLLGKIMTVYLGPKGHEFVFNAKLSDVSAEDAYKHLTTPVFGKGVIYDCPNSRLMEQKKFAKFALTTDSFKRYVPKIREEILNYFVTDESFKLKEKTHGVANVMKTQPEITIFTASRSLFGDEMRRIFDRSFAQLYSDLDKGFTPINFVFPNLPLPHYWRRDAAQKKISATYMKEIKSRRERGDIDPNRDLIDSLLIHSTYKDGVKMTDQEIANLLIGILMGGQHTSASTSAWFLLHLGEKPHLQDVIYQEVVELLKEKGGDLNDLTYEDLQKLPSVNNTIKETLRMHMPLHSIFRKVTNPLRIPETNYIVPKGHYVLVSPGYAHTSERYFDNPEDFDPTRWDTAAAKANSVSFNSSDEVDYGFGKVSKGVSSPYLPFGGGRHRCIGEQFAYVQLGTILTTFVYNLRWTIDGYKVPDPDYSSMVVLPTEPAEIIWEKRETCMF
# Outline: (§2)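 C. albicans SC5314 cells exposed to compound (0.125, 0.5 or 4 μg/mL) for 48 h alongside untreated and naftifine/fluconazole-treated groups; sterol fraction analysed by LC-MS; each component expressed as percent of total sterols from peak area ratios.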
# [7] = biological target: T1, Lanosterol 14-alpha demethylase; assay: Inhibition of CYP51 in Candida albicans ATCC SC5314 assessed as unknown sterol level at 0.125 ug/ml incubated for 48 hrs by LC/MS analysis; set-up: scale not given: the % may be the effect or the level left; details: candida albicans sc5314, 48 h, at 0.125 µg/mL
# Outline: (§3)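 C. albicans ATCC SC5314 cells exposed to drug at 0.125, 0.5 or 4 μg/mL for 48 h, alongside an untreated control. Sterols were extracted and analysed by LC-MS. Ergosterol, squalene, lanosterol, eburicol and unknown sterols are each given as % of total sterols, calculated from the peak area ratio of each component.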
# [8] = biological target: T1, Lanosterol 14-alpha demethylase; assay: Inhibition of CYP51 in Candida albicans ATCC SC5314 assessed as unknown sterol level at 4 ug/ml incubated for 48 hrs by LC/MS analysis; set-up: scale not given: the % may be the effect or the level left; details: candida albicans sc5314, 48 h, at 4 µg/mL; outline: as §2
# [9] = test system: Candida albicans; assay: Antifungal activity against Candida albicans ATCC SC5314 assessed as induction of cell fracture at 10 nM/mL by polarizing microscopy; format: functional, organism-based; details: dose 10.0 nmol/ml
# Outline: (§4)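 C. albicans ATCC SC5314 observed by polarizing microscopy over treatment time. Untreated, fluconazole- and naftifine-treated control groups were included. Cell density, dividing cells and cell fracture were assessed, with cell counts taken per field.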
# [10] = test system: Candida albicans; assay: Antifungal activity against fluconazole-resistant Candida albicans 632 assessed as inhibition of microbial growth by NCCLS protocol based method; format: functional
# [11] = test system: Candida albicans; assay: Antifungal activity against Candida albicans ATCC SC5314 assessed as reduction in cell division at 10 nM/mL by polarizing microscopy; format: functional, organism-based; details: dose 10.0 nmol/ml; outline: as §4
# [12] = biological target: T1, Lanosterol 14-alpha demethylase; assay: Inhibition of CYP51 in Candida albicans ATCC SC5314 assessed as lanosterol level at 0.125 ug/ml incubated for 48 hrs by LC/MS analysis; set-up: scale not given: the % may be the effect or the level left; details: candida albicans sc5314, 48 h, at 0.125 µg/mL; outline: as §3
# [13] = biological target: T1, Lanosterol 14-alpha demethylase; assay: Inhibition of CYP51 in Candida albicans ATCC SC5314 assessed as ergosterol level at 4 ug/ml incubated for 48 hrs by LC/MS analysis (reference value: 95.1 %); set-up: scale not given: the % may be the effect or the level left; details: candida albicans sc5314, 48 h, at 4 µg/mL; outline: as §2
# [14] = test system: Candida albicans; assay: Antifungal activity against Candida albicans ATCC SC5314 assessed as decrease in fungal cell density at 10 nM/mL by polarizing microscopy; format: functional, organism-based; details: dose 10.0 nmol/ml; outline: as §4
# [15] = biological target: T1, Lanosterol 14-alpha demethylase; assay: Inhibition of CYP51 in Candida albicans ATCC SC5314 assessed as squalene level at 4 ug/ml incubated for 48 hrs by LC/MS analysis; set-up: scale not given: the % may be the effect or the level left; details: candida albicans sc5314, 48 h, at 4 µg/mL; outline: as §2
# [16] = biological target: T1, Lanosterol 14-alpha demethylase; assay: Inhibition of CYP51 in Candida albicans ATCC SC5314 assessed as eburicol level at 4 ug/ml incubated for 48 hrs by LC/MS analysis (reference value: 1.4 %); set-up: scale not given: the % may be the effect or the level left; details: candida albicans sc5314, 48 h, at 4 µg/mL; outline: as §2
# [17] = test system: Candida albicans; assay: Antifungal activity against fluconazole-resistant Candida albicans 17# assessed as inhibition of microbial growth by NCCLS protocol based method; format: functional
# [18] = biological target: T1, Lanosterol 14-alpha demethylase; assay: Inhibition of Candida albicans ATCC SC5314 CYP51 incubated for 30 mins by HPLC method
# [19] = test system: Candida albicans; assay: Antifungal activity against fluconazole-resistant Candida albicans CaR assessed as inhibition of microbial growth by NCCLS protocol based method; format: functional
# [20] = biological target: T1, Lanosterol 14-alpha demethylase; assay: Inhibition of CYP51 in Candida albicans ATCC SC5314 assessed as lanosterol level at 0.5 ug/ml incubated for 48 hrs by LC/MS analysis; set-up: scale not given: the % may be the effect or the level left; details: candida albicans sc5314, 48 h, at 0.5 µg/mL; outline: as §2
# [21] = biological target: T1, Lanosterol 14-alpha demethylase; assay: Inhibition of CYP51 in Candida albicans ATCC SC5314 assessed as eburicol level at 0.125 ug/ml incubated for 48 hrs by LC/MS analysis (reference value: 1.4 %); set-up: scale not given: the % may be the effect or the level left; details: candida albicans sc5314, 48 h, at 0.125 µg/mL; outline: as §3
# [22] = test system: Candida albicans; assay: Antifungal activity against fluconazole-resistant Candida albicans 901 assessed as inhibition of microbial growth by NCCLS protocol based method; format: functional
# [23] = biological target: T1, Lanosterol 14-alpha demethylase; assay: Inhibition of CYP51 in Candida albicans ATCC SC5314 assessed as ergosterol level at 0.125 ug/ml incubated for 48 hrs by LC/MS analysis (reference value: 95.1 %); set-up: scale not given: the % may be the effect or the level left; details: candida albicans sc5314, 48 h, at 0.125 µg/mL; outline: as §3
# [24] = biological target: T1, Lanosterol 14-alpha demethylase; assay: Inhibition of CYP51 in Candida albicans ATCC SC5314 assessed as ergosterol level at 0.5 ug/ml incubated for 48 hrs by LC/MS analysis (reference value: 95.1 %); set-up: scale not given: the % may be the effect or the level left; details: candida albicans sc5314, 48 h, at 0.5 µg/mL; outline: as §2
# [25] = test system: Candida albicans; assay: Antifungal activity against fluconazole-resistant Candida albicans 904 assessed as inhibition of microbial growth by NCCLS protocol based method; format: functional
# [26] = biological target: T1, Lanosterol 14-alpha demethylase; assay: Inhibition of CYP51 in Candida albicans ATCC SC5314 assessed as eburicol level at 0.5 ug/ml incubated for 48 hrs by LC/MS analysis (reference value: 1.4 %); set-up: scale not given: the % may be the effect or the level left; details: candida albicans sc5314, 48 h, at 0.5 µg/mL; outline: as §2
# [27] = biological target: T1, Lanosterol 14-alpha demethylase; assay: Inhibition of CYP51 in Candida albicans ATCC SC5314 assessed as lanosterol level at 4 ug/ml incubated for 48 hrs by LC/MS analysis; set-up: scale not given: the % may be the effect or the level left; details: candida albicans sc5314, 48 h, at 4 µg/mL; outline: as §2
structure (smiles),measurement,setting,value
CN(CC(=O)NC(Cn1ccnc1)C(=O)c1ccccc1)C(=O)c1cccc2ccccc12 (configuration not stated),MIC50,[1],0.25 µg/mL
same,MIC50,[2],0.5 µg/mL
same,MIC50,[3],8 µg/mL
same,MIC50,[4],0.25 µg/mL
same,MIC50,[5],0.5 µg/mL
O=C(NC(Cn1ccnc1)C(=O)NCc1ccncc1)c1cccc2ccccc12 (configuration not stated),MIC50,[1],0.25 µg/mL
same,MIC50,[2],0.25 µg/mL
same,MIC50,[3],8 µg/mL
same,MIC50,[4],0.5 µg/mL
same,MIC50,[5],0.5 µg/mL
CN(CC(=O)NCc1ccncc1)C(=O)c1ccc2ccccc2c1,MIC50,[1],1 µg/mL
same,MIC50,[2],0.25 µg/mL
same,MIC50,[3],8 µg/mL
same,MIC50,[4],2 µg/mL
same,MIC50,[5],0.5 µg/mL
O=C(NC(Cn1ccnc1)C(=O)NCc1ccccc1)c1ccc2ccccc2c1 (configuration not stated),MIC50,[1],0.5 µg/mL
same,MIC50,[2],0.5 µg/mL
same,MIC50,[3],> 16 µg/mL
same,MIC50,[4],1 µg/mL
same,MIC50,[5],1 µg/mL
CN(CC(=O)NCc1cccnc1)C(=O)c1cccc2ccccc12,MIC50,[1],0.25 µg/mL
same,MIC50,[2],0.5 µg/mL
same,MIC50,[3],> 16 µg/mL
same,MIC50,[4],2 µg/mL
same,MIC50,[5],0.5 µg/mL
CN(CC(=O)Nc1cccnc1)C(=O)c1cccc2ccccc12,MIC50,[1],0.25 µg/mL
same,MIC50,[2],0.25 µg/mL
same,MIC50,[3],> 16 µg/mL
same,MIC50,[4],0.25 µg/mL
same,MIC50,[5],0.5 µg/mL
OC(Cn1cncn1)(Cn1cncn1)c1ccc(F)cc1F [FLUCONAZOLE],Activity,[6],4.7%
same,Activity,[7],3.6%
same,Activity,[8],5.2%
same,Activity,[9],Active
same,MIC50,[10],8 µg/mL
same,MIC50,[1],0.25 µg/mL
same,Activity,[11],Active
same,Activity,[12],5.1%
same,Activity,[13],12.7%
same,Activity,[14],Active
same,Activity,[15],1.3%
same,Activity,[16],64.5%
same,MIC50,[2],0.25 µg/mL
same,MIC50,[17],8 µg/mL
same,pIC50,[18],6.94
same,MIC50,[3],> 16 µg/mL
same,MIC50,[19],> 16 µg/mL
same,MIC50,[4],0.25 µg/mL
same,Activity,[20],8.9%
same,Activity,[21],12.8%
same,MIC50,[22],> 16 µg/mL
same,Activity,[23],78.5%
same,MIC50,[5],1 µg/mL
same,Activity,[24],43.9%
same,MIC50,[25],8 µg/mL
same,Activity,[26],42.5%
same,Activity,[27],16.3%
